Hits are enriched below; roughly 1.9% of the tested compounds scored in any of these assays.
MT stabilizer: microtubule stabilization, imaging screen; % tubulin-high responders, % at 10 µM; HeLa tubulin immunostaining HCS, 24 h; share of cells brighter than vehicle mean+2SD; AID 2205; 200,000 compounds, 0.83% hits;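 active means plate Z-score above 3 for both tubulin-high and condensed-nucleus cell shares, with cell loss under 80%, at 10 µM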;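 further: anti alpha tubulin signal scored within the nucleus-defined area of each cell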
Autophagy HCS: alters autophagy in cells | MEF GFP-LC3 puncta imaging; test concentration mostly 10 µM | calls only at 10 µM (by protocol) | 190,000 compounds, 0.98% hits;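 active means percentage of spot-positive cells more than 3 SD above its plate mean, without a fluorescence outlier flag or 80% toxicity; inconclusive means no clear call, values can overlap the other calls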;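 further: spot-positive cell cutoff set from DMSO-treated cells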
Furin inh: human furin inhibition. P09958. purified furin, fluorogenic substrate cleavage. inhibition, % at 20 µM or 30 µM. 220,000 compounds, 0.061% hits; in the data active means inhibition above about 25%
Target sequence (P09958 108-714 limits assumed): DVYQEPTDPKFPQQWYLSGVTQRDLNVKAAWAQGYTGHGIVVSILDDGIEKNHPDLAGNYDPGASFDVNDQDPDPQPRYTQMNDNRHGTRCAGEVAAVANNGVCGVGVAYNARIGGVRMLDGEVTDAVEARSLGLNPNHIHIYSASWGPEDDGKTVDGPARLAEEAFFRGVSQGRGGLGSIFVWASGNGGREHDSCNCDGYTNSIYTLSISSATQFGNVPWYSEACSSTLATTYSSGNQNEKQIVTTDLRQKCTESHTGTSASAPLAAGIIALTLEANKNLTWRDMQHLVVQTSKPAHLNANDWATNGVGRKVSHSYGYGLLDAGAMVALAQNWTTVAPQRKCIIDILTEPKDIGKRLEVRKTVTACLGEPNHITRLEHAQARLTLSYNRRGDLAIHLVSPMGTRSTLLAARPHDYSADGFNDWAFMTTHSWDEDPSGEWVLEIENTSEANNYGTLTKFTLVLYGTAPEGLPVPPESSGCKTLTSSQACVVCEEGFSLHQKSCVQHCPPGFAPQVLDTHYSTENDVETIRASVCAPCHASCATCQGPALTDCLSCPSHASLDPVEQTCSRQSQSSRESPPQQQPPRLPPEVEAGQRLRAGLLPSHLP
b-catenin transl: alters nuclear translocation of beta-catenin in HeLa cells; 190,000 compounds, 0.3% hits; immunofluorescence imaging; nuclear translocation activity, % at 5 µM;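 active means nuclear translocation activity above 50% at 5 µM, with a well cell count of 50 or more; inconclusive means wells under 50 cells across six images, flagged as toxic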;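 further: per-cell ratio of nuclear to cytoplasmic median beta-catenin stain intensity; plate controls were DMSO negative control for no effect and GSK-3 inhibitor IX positive control for full effect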
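assay system = human HeLa cells, endogenous beta-catenin | times = compound treatment 24 h, 37°C, 5% CO2 | detection = Anti-beta-catenin immunofluorescence on PFA-fixed, Triton-permeabilized cells, DAPI nuclei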
Ins promoter up: MIN6 insulin promoter up-regulation; z-score at 5 µM; MIN6 insulin promoter-GFP reporter, high-content imaging; stronger effect = higher value; 190,000 compounds, 0.3% hits;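 active means z-score above 3 at 5 µM with at least 500 cells counted in the well; inconclusive means wells under 500 cells, flagged as cytotoxic or low count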
HSV augment: HSV replication enhancement. AID 1956. HSV replication augmentation in cells, fold increase. maximum fold increase. 220,000 compounds, 0.005% hits; in the data active means maximum fold increase above about 1.5; inconclusive means no clear call, values can overlap the other calls; tested in PC3 cells
Numbers without * were called inactive; i = inactive; u = inconclusive; x = not tested or not shown; + = active, no number.

SMILES	MT stabilizer	Autophagy HCS	Furin inh	b-catenin transl	Ins promoter up	HSV augment
CCOc1ccc(/C=C/C(O)=C2/C(=O)N(C)C3(C)CC2c2ccccc2O3)cc1OC (centres undefined)	15*	i	-22	44	-0.48	i
CCC/C(O)=C1\C(=O)CC(C)(C)CC1=Nc1ccc(OC)cc1OC	53	i	0	76*	x	i
COC(CNC(=O)c1ccc(Cn2c(=S)[nH]c3cc4c(cc3c2=O)OCO4)cc1)OC	3	i	-4	-2	3.5*	i
CCN(CC)c1ccc(/C=N/NC(=O)c2ccco2)cc1	20*	i	1	x	-0.02	i
O=C(N/N=C/C=C/c1ccccc1)c1cnccn1	2	i	-6	x	-0.27	i
Nc1ccc2nc3c(=O)n(CCc4ccccc4)c(=O)[nH]c3nc2c1	x	x	-2	1	1.2	u
CCC(C)(C)n1nnnc1C(c1ccc(F)cc1)N1CCC(C(N)=O)CC1 (centres undefined)	5	i	-17	-1	-0.04	i
COc1ccc(/C=N/n2c(=O)[nH]c3c([nH]c4ccc(C)cc43)c2=O)cc1CN1CCOCC1	3	i	32*	x	-0.28	i
O=C(CSc1nc(-c2ccccc2)c(-c2ccccc2)[nH]1)Nc1nccs1	15	i	-15	1	-0.47	i
O=C(COC(=O)c1ccco1)NCC1CCCO1 (centres undefined)	2	i	-19	0	3*	i
O=C(NCc1cccs1)C1CCCN(S(=O)(=O)c2cnc[nH]2)C1 (centres undefined)	2	+	-10	x	-0.94	i
Cc1nc2ccccn2c1-c1csc(Nc2cccc(O)c2)n1	16	i	-15	75*	-0.93	i
C/C(=N\OCC(=O)Nc1ccccc1Br)c1cccs1	2	i	-17	-3	-0.22	i
CC(/C=N/NC(=O)c1cc(-c2ccc(Cl)cc2)nc2ccccc12)=C\c1ccco1	14	i	-3	235*	x	i
Nc1nn(-c2ccccc2)c(N)c1N=Nc1ccccc1F	26*	i	-3	1	-0.08	i
Cc1nn(C)c2nc(-c3cccs3)cc(C(F)(F)F)c12	4	i	-35	0	0.08	i
CC(C)N1CCN(Cc2cccn2-c2ccccn2)CC1CCO (centres undefined)	4	i	-26	1	-0.87	i
CCOc1ccc(C(=O)NCC(=O)OCC(=O)N2CCCC2)cc1	4	i	-20	2	-0.91	i
Cc1c(C)n(Cc2ccccc2)c2ccc(C(=O)OCCN(C)C)cc12	3	i	-18	-2	x	i
OCCNCC(O)Cn1c2ccccc2c2ccccc21 (centres undefined)	6	+	-20	4	0.95	i
CCC(C)C(NC(=O)C1CCC(C)CC1)C(=O)NCc1cccnc1 (centres undefined)	2	i	29*	5	0.71	i
CC(C)(C)C(O)/C=C/c1ccc2c(c1)OCO2 (centres undefined)	x	x	x	x	x	i
N=c1c2c(-c3ccccc3)c(-c3ccccc3)n(Cc3ccco3)c2ncn1CCCn1ccnc1	3	i	-17	5	u	x
O=S(=O)(c1ccc(Cl)cc1)N1CCCC1c1nc(-c2cccc(Cl)c2)no1 (centres undefined)	1	i	-4	-1	0.16	i
Cc1ccc(NC2=C(CC(=O)O)C(c3ccccc3)N(c3ccc(C)cc3)C2=O)cc1 (centres undefined)	12*	i	0	2	-0.92	i
SMILES	MT stabilizer	Autophagy HCS	Furin inh	b-catenin transl	Ins promoter up	HSV augment
CC(NC(=S)NCc1ccc(F)cc1)C12CC3CC(CC(C3)C1)C2 (centres undefined)	2	i	-16	1	x	i
O=C(COC(=O)c1cccc2ccccc12)NCC1CCCO1 (centres undefined)	3	i	-22	-2	-0.28	i
Cc1ccc(N2C(=O)c3ccccc3C2=O)cc1C	3	i	1	0	0.18	i
COc1ccccc1N/C=C/c1onc(C)c1[N+](=O)[O-]	2	+	-17	5	x	x
Cc1ccc(C(=O)/C=C\C(=O)c2ccc(C)cc2)cc1	2	+	-14	-1	0.45	i
Cc1c2ccccc2nc2c(F)c(NC(C)C)c(F)c(F)c12	12	+	2	10	x	u
CCOC(=O)N1CCC(NC(=O)CNS(=O)(=O)c2ccc(Br)s2)CC1	20*	i	-19	3	-0.1	i
O=C(NCc1ccc2c(c1)OCO2)C1CC(c2ccc(Cl)cc2)=NO1 (centres undefined)	3	i	-12	2	0.08	i
Cn1cc(CN2CCN(c3ccc(Cl)cn3)CC2)c(-c2ccccc2F)n1	4	i	-24	0	-0.36	i
Cc1ccc(Cn2cc(/C=N/NC(=O)Cc3nnc(NC(=O)c4ccc(C)cc4)s3)c3ccccc32)cc1	3	i	-5	3	x	i
Cc1ccc(S(=O)(=O)C(C#N)=C2N(C)c3ccccc3N2C)cc1	2	+	-11	-2	-0.44	i
Cc1nc(N)sc1C(=O)NN	x	x	-9	0	0.3	i
COc1ccc(/C=N/Nc2nc(Nc3ccccc3)nc(N3CCCC3)n2)cc1[N+](=O)[O-]	7	+	-15	1	-1	i
CN(C)C=Nc1ncc2c3ccccc3n(CCN(C)C)c2c1C#N	2	i	-6	0	-0.63	i
COc1cc(C(=O)Nc2ccc3c(c2)CCN3C(C)=O)cc(OC)c1OC	22*	i	0	0	0.27	i
Clc1ccc(C2=Nn3c(nnc3-c3n[nH]c4c3CCC4)SC2)cc1	32*	+	-9	4	-0.75	i
COc1ccccc1N(CCN1C(=O)c2cccc3cccc(c23)C1=O)C(=O)c1ccncc1	4	i	-16	0	0.71	i
CC(C)NC(=O)c1onc(CSc2ccncc2)c1C(=O)NC(C)C	x	x	x	x	x	i
COC(=O)C1=C(C)NC(C)=C(C(=O)OC)C1c1cc2ccc(C)cc2[nH]c1=O	31*	i	-21	0	-0.24	i
CCCCc1ccc(NC=C2C(=O)OC3(CCCCC3)OC2=O)cc1	2	i	-21	-2	-0.27	i
O=C(c1cc(-c2cccnc2)nc2ccccc12)N1CCCc2ccccc21	14*	i	-10	-3	0.64	i
O=C(c1c[nH]c(C(=O)C(Cl)(Cl)Cl)c1)c1ccccc1Br	2	i	-28	0	0.08	i
COc1ccc(CNCCc2ccccc2)cc1OCC(N)=O	1	i	-28	0	-0.26	i
CCc1ccc(/C=N/NC(=O)c2c[nH]c3ccccc23)s1	2	i	4	-3	-0.23	i
CCOc1ccccc1NC1=CC(=O)CC(c2ccccc2)C1 (centres undefined)	25*	i	-11	1	0.57	i
Cn1cccc1/C=C1\SC(=Nc2ccccc2)NC1=O	x	x	-13	86*	0.1	i
COCC1CCCN(Cc2nc(C(c3ccccc3)c3ccccc3)no2)C1 (centres undefined)	3	+	-22	-2	0.12	i
CS(=O)(=O)c1nc(-c2cccs2)cc(C(F)(F)F)n1	1	+	-9	-2	0.54	i

Assay outcomes: PubChem, several laboratories
